Measurements from ChEMBL document CHEMBL2040847, “Overcoming clopidogrel resistance: discovery of vicagrel as a highly potent and orally bioavailable antiplatelet agent” (J Med Chem, 2012).

Experiments:
Rattus norvegicus [1] = assay: Antiplatelet activity in Wistar rat assessed as inhibition of ADP-induced platelet aggregation at 3 mg/kg, po measured after 2 hrs by Born's method; format: functional; parameters: scale not given: the % may be the effect or the level left
Summary of the method: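 Oral dosing at 3 mg/kg, CMC as vehicle, groups of 10 rats. At 2 h the rats were anesthetized with pentobarbital sodium and blood was drawn from the abdominal aorta. Ex vivo aggregation was induced with ADP 1.2 μM and read on an aggregometer (Born's method). Values are mean ± SD, n = 10, statistics versus vehicle.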

Rattus norvegicus [2] = assay: Tmax in Sprague-Dawley rat assessed as clopidogrel thioacetate level at 24 umol/kg, po; format: ADME, organism-based; settings: in vivo
Rattus norvegicus [3] = assay: Cmax in Sprague-Dawley rat assessed as clopidogrel thioacetate level at 24 umol/kg, po; format: ADME, organism-based; parameters: dose 24 umol/kg, route oral; settings: in vivo
Liver microsomes [4] = assay: Drug metabolism in rat liver microsomes assessed as NADPH-dependent active metabolite glutathione adducts 4 formation at 20 uM after 30 mins by LC-MS/MS analysis; format: ADME, Microsome; settings: 0.5 h
Summary of the method: (§1)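 Pooled SD rat liver microsomes (1.0 mg/mL protein) with compound 20 μM (diluted from 10 mM DMSO stock), NADPH 1.0 mM and glutathione 10 mM in 100 mM potassium phosphate pH 7.4. Incubated 30 min at 37 °C; controls lacked NADPH. Quenched with ice-cold 10% TCA and centrifuged. Supernatant analysed by LC-MS/MS (phenyl column, positive ESI), monitoring AMGS adducts at m/z 661 (SIM).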

Liver microsomes [5] = assay: Drug metabolism in rat liver microsomes assessed as NADPH-dependent active metabolite glutathione adducts 2 formation at 20 uM after 30 mins by LC-MS/MS analysis; format: ADME, Microsome; settings: 0.5 h; summary of the method: as §1
Liver microsomes [6] = assay: Drug metabolism in rat liver microsomes assessed as NADPH-dependent active metabolite glutathione adducts 3 formation at 20 uM after 30 mins by LC-MS/MS analysis; format: ADME, Microsome; settings: 0.5 h; summary of the method: as §1
Liver microsomes [7] = assay: Drug metabolism in rat liver microsomes assessed as NADPH-dependent active metabolite glutathione adducts 1 formation at 20 uM after 30 mins by LC-MS/MS analysis; format: ADME, Microsome; settings: 0.5 h; summary of the method: as §1
Liver microsomes [8] = assay: Drug metabolism in rat liver microsomes assessed as NADPH-dependent active metabolite glutathione adducts formation at 20 uM after 30 mins by LC-MS/MS analysis in presence of NADPH and GSH; format: ADME, Microsome; settings: 0.5 h; summary of the method: as §1
Rattus norvegicus [9] = assay: Half life in Sprague-Dawley rat assessed as clopidogrel thioacetate level at 24 umol/kg, po; format: ADME, organism-based; settings: in vivo
Rattus norvegicus [10] = assay: AUC (0 to infinity) in Sprague-Dawley rat […] at 24 umol/kg, po; format: ADME, organism-based, Plasma; parameters: dose 24 umol/kg, route oral, time infinity; settings: in vivo
[11] = Toxicity in beagle dog assessed as maximum tolerated dose; format: organism-based, Canis lupus familiaris; settings: in vivo
Summary of the method: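 Single-dose oral study in beagle dogs, run in a GLP laboratory. Both the no-observed-adverse-effect level and the maximal tolerated dose were determined.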

Mus musculus [12] = assay: Toxicity in mouse assessed as mortality at 5000 mg/kg, po measured after 14 days; format: organism-based; parameters: dose 5000 mg/kg, route oral; settings: in vivo, 336 h
Summary of the method: (§2)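 Single-dose study in a GLP laboratory. Deaths were recorded, and the liver and other organs were assessed for injury or adverse effects.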

Mus musculus [13] = assay: Toxicity in mouse assessed as liver injury at 5000 mg/kg, po measured after 14 days; format: organism-based; parameters: dose 5000 mg/kg, route oral; settings: in vivo, 336 h; summary of the method: as §2
Mus musculus [14] = assay: Toxicity in mouse assessed as tissue injury at 5000 mg/kg, po measured after 14 days; format: organism-based; parameters: dose 5000 mg/kg, route oral; settings: in vivo, 336 h; summary of the method: as §2
[15] = Toxicity in beagle dog assessed as no-observed adverse effect level; format: organism-based, Canis lupus familiaris; settings: in vivo

| Structure (SMILES) | Activity (Rattus norvegicus [1]) [%] | other results |
| --- | --- | --- |
| CCC(=O)Oc1cc2c(s1)CCN([C@H](C(=O)OC)c1ccccc1Cl)C2 | 46.7 | – |
| CCCC(=O)Oc1cc2c(s1)CCN([C@H](C(=O)OC)c1ccccc1Cl)C2 | 52.8 | – |
| COC(=O)[C@H](c1ccccc1Cl)N1CCc2sc(OC(=O)C(C)(C)C)cc2C1 | 63.4 | – |
| CCC(C)(C)C(=O)Oc1cc2c(s1)CCN([C@H](C(=O)OC)c1ccccc1Cl)C2 | 70 | – |
| COC(=O)[C@H](c1ccccc1Cl)N1CCc2sc(OC(=O)c3ccccc3)cc2C1 | 60.1 | – |
| COC(=O)[C@H](c1ccccc1Cl)N1CCc2sc(OC(=O)c3ccc([N+](=O)[O-])cc3)cc2C1 | 75.6 | – |
| COC(=O)[C@H](c1ccccc1Cl)N1CCc2sc(OC(=O)c3ccc(OC)cc3)cc2C1 | 82.6 | – |
| COC(=O)[C@H](c1ccccc1Cl)N1CCc2sc(OC(=O)c3ccccc3OC(C)=O)cc2C1 | 77.9 | – |
| COC(=O)[C@H](c1ccccc1Cl)N1CCc2sc(OC(=O)Cc3ccccc3)cc2C1 | 53.8 | – |
| COC(=O)[C@H](c1ccccc1Cl)N1CCc2sc(OC(=O)/C=C/c3ccccc3)cc2C1 | 84.7 | – |
| COC(=O)[C@H](c1ccccc1Cl)N1CCc2sc(OC(=O)c3cccnc3)cc2C1 | 45.1 | – |
| COC(=O)Oc1cc2c(s1)CCN([C@H](C(=O)OC)c1ccccc1Cl)C2 | 38.6 | – |
| CCOC(=O)Oc1cc2c(s1)CCN([C@H](C(=O)OC)c1ccccc1Cl)C2 | 53 | – |
| COC(=O)[C@H](c1ccccc1Cl)N1CCc2sc(OC(=O)OC(C)C)cc2C1 | 50.2 | – |
| COC(=O)[C@H](c1ccccc1Cl)N1CCc2sc(OC(=O)OCC(C)C)cc2C1 | 65.6 | – |
| COC(=O)[C@H](c1ccccc1Cl)N1CCc2sc(OC(=O)OCc3ccccc3)cc2C1 | 72.2 | – |
| COC(=O)[C@H](c1ccccc1Cl)N1CCc2sc(OC(=O)COc3ccccc3)cc2C1 | 75.4 | – |
| COC(=O)[C@H](c1ccccc1Cl)N1CCc2sc(OC(=O)N(C)C)cc2C1 | 67.7 | – |
| COC(=O)[C@H](c1ccccc1Cl)N1CCc2sc(OC(=O)N3CCCC3)cc2C1 | 80.9 | – |
| COC(=O)[C@H](c1ccccc1)N1CCc2sc(OC(C)=O)cc2C1 | 81.1 | – |
| COC(=O)[C@H](c1ccccc1F)N1CCc2sc(OC(C)=O)cc2C1 | 62.9 | – |
| COC(=O)[C@@H](c1ccccc1Cl)N1CCc2sc(OC(C)=O)cc2C1 | 68.4 | – |
| COC(=O)C(c1ccccc1Cl)N1CCc2sc(OC(C)=O)cc2C1 (racemic) | 63.7 | – |
| COC(=O)[C@H](c1ccccc1Cl)N1CCc2sccc2C1.O=S(=O)(O)O [CLOPIDOGREL BISULFATE] | 73.7 | – |
| COC(=O)[C@H](c1ccccc1Cl)N1CCC2SC(=O)C=C2C1 (stereo not given in full) [CLOPIDOGREL THIOLACTONE] | 48.6 | – |
| COC(=O)[C@H](c1ccccc1Cl)N1CCc2sccc2C1 [CLOPIDOGREL] | – | Tmax (Rattus norvegicus [2]): 0.583 h; Cmax (Rattus norvegicus [3]): 6.93 ng/mL; Drug metabolism (Liver microsomes [4]): Active; Drug metabolism (Liver microsomes [5]): Active; Drug metabolism (Liver microsomes [6]): Active; Drug metabolism (Liver microsomes [7]): Active; Drug metabolism (Liver microsomes [8]): Active; t1/2 (Rattus norvegicus [9]): 2.48 h; AUC (Rattus norvegicus [10]): 32.2 ng·h/mL |
| CC(=O)Oc1cc2c(s1)CCN(C(C(=O)C1CC1)c1ccccc1F)C2 (stereo not given) [PRASUGREL] | 32.1 | – |
| COC(=O)[C@H](c1ccccc1Cl)N1CCc2sc(OC(C)=O)cc2C1 [SUMECIGREL] | 34.6 | MTD [11]: > 2000 mg/kg; Tmax (Rattus norvegicus [2]): 1.17 h; Cmax (Rattus norvegicus [3]): 67.2 ng/mL; Drug metabolism (Liver microsomes [4]): Active; Drug metabolism (Liver microsomes [5]): Active; Drug metabolism (Liver microsomes [6]): Active; Drug metabolism (Liver microsomes [7]): Active; Drug metabolism (Liver microsomes [8]): Active; t1/2 (Rattus norvegicus [9]): 2.19 h; AUC (Rattus norvegicus [10]): 211 ng·h/mL; Activity (Mus musculus [12]): Non-toxic; Activity (Mus musculus [13]): Toxic; Activity (Mus musculus [14]): Non-toxic; NOAEL [15]: 300 mg/kg |
